ChEMBL document CHEMBL1156600, “Diacarperoxides, norterpene cyclic peroxides from the sponge Diacarnus megaspinorhabdosa” (J Nat Prod, 2008)
≈ marks a conversion by molar mass, not a printed value. Calls of active or inactive are those of the source. The rule behind the calls is not given here.

How the values were obtained:
L5178Y = assay: Cytotoxicity against mouse L5178Y cells by MTT assay; type: functional, cell-based
Method in brief: (§1)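 Antiproliferative MTT (microculture tetrazolium) read-out in cancer cell lines: HeLa human cervix carcinoma, L5178Y mouse lymphoma, PC12 rat […] cells.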

PC-12 = assay: Cytotoxicity against rat PC12 cells by MTT assay; type: functional, cell-based; method in brief: as §1
HeLa = assay: Cytotoxicity against human HeLa cells by MTT assay; type: functional, cell-based; method in brief: as §1
[1] = Toxicity in Artemia salina assessed as mortality at 10 ug/ml after 48 hrs; type: organism-based; conditions: in vivo, read-out: Activity
[2] = Toxicity in Artemia salina assessed as mortality at 10 ug/ml after 24 hrs; type: organism-based; conditions: in vivo, read-out: Activity

SMILES	EC50 (L5178Y)	Activity (PC-12)	Activity (HeLa)	Activity (L5178Y)	mortality at 48 h, 10 ug/ml [1]	mortality at 24 h, 10 ug/ml [2]	EC50 (PC-12)	EC50 (HeLa)
COC(=O)[C@H](C)[C@@H]1CC[C@@](C)(CCC2=C(C)C(=O)CCC2(C)C)OO1 [METHYL DIACARNOATE A]	< 3 µg/mL	inactive	inactive	–	–	–	–	–
COC(=O)[C@H](C)[C@@H]1CC[C@@](C)(CCC2=C(C)CCCC2(C)C)OO1	–	inactive	inactive	inactive	65%	25%	–	–
COC(=O)[C@H](C)[C@@H]1CC[C@@](C)(CCC(=O)C(C)(C)CCCC(C)=O)OO1 [DIACARPEROXIDE C]	> 10 µg/mL	inactive	inactive	–	55%	35%	–	–
CC1=C(CC[C@]2(C)CC[C@H]([C@@H](C)C(=O)O)OO2)[C@@]2(C)CCCC(C)(C)[C@@H]2CC1=O [DIACARPEROXIDE F]	0.06 µg/mL (≈ 0.148 µM)	–	–	–	–	–	0.8 µg/mL (≈ 1.97 µM)	0.6 µg/mL (≈ 1.48 µM)
COC(=O)[C@@H](C)[C@@H]1CC[C@](C)(CCC(=O)C(C)(C)CCCC(C)=O)OO1 [DIACARPEROXIDE B]	10 µg/mL (≈ 27 µM)	inactive	inactive	–	55%	45%	–	–
COC(=O)[C@H](C)[C@H]1CC[C@@](C)(CCC2=C(C)C(=O)CCC2(C)C)OO1 [DIACARPEROXIDE A]	> 10 µg/mL	inactive	inactive	–	55%	35%	–	–
CC1=C(CC[C@]2(C)CC[C@H]([C@@H](C)C(=O)O)OO2)[C@]2(C)CCCC(C)(C)[C@H]2CC1 [DIACARPEROXIDE D]	< 0.1 µg/mL	–	–	–	–	–	8.1 µg/mL (≈ 20.6 µM)	0.17 µg/mL (≈ 0.433 µM)
COC(=O)[C@H](C)[C@H]1CC[C@@](C)(CCC2=C(C)CCCC2(C)C)OO1 [NUAPAPUIN A METHYL ESTER]	0.76 µg/mL (≈ 2.25 µM)	–	–	–	100%	100%	6.2 µg/mL (≈ 18.3 µM)	5.5 µg/mL (≈ 16.2 µM)
CC1=C(CC/C(C)=C/CC[C@@]2(C)CC[C@@H]([C@H](C)C(=O)O)OO2)C(C)(C)CCC1 [EPIMUQUBILIN A]	0.28 µg/mL (≈ 0.713 µM)	–	–	–	50%	25%	> 10 µg/mL	7.2 µg/mL (≈ 18.3 µM)
COC(=O)[C@H](C)[C@H]1CC[C@@](C)(CCC2=C(C)C(=O)C[C@@H]3C(C)(C)CCC[C@@]23C)OO1 [DIACARPEROXIDE G]	2 µg/mL (≈ 4.76 µM)	–	–	–	60%	50%	> 10 µg/mL	> 10 µg/mL
C=C1CCCC(C)(C)C1(O)CC/C(C)=C/CC[C@]1(C)CC[C@H]([C@@H](C)C(=O)OC)OO1 (some centres undefined) [EPIMUQUBILIN B]	< 0.1 µg/mL	–	–	–	60%	45%	6 µg/mL (≈ 14.2 µM)	1 µg/mL (≈ 2.37 µM)
CCCC(O)CCC(C)(O)CC/C=C(\C)CCC1=C(C)CCCC1(C)C (centres undefined) [DIACARDIOL A]	4.8 µg/mL (≈ 13.2 µM)	–	–	–	40%	20%	> 10 µg/mL	> 10 µg/mL
